The values that follow come from ChEMBL document CHEMBL1817665, “Synthesis and identification of β-aryloxyquinolines and their pyrano[3,2-c]chromene derivatives as a new class of antimicrobial and antituberculosis agents” (2011).

In test [1] the test system is Streptococcus pneumoniae. The experiment in a line: Antibacterial activity against 10^8 CFU/mL Streptococcus pneumoniae MTCC 1936 by NCCLS M100-S12(M7) broth microdilution method. Type of test: functional. The procedure, abridged:
(§1)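 Broth microdilution in Mueller Hinton broth. Inoculum was adjusted by turbidity to 10^8 CFU/mL. Compounds came from 2000 µg/mL DMSO stocks. Primary screen used 500, 250 and 200 µg/mL; actives were retested at 100, 62.5, 50 and 25 µg/mL. Tubes were incubated overnight at 37 °C. […] A known-sensitivity organism was run in parallel.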

Test [2] relates to Vibrio cholerae. As to the kind of experiment: Antibacterial activity against 10^8 CFU/mL Vibrio cholerae MTCC 3906 by NCCLS M100-S12(M7) broth microdilution method. Type of test: functional. In short, it runs like this:
as §1
On the technique in general: Broth dilution looks for growth in wells or tubes with falling amounts of substance.

For test [3], the system named is Salmonella typhi. As to the kind of experiment: Antibacterial activity against 10^8 CFU/mL Salmonella typhi MTCC 98 by NCCLS M100-S12(M7) broth microdilution method. The settings on record: Salmonella enterica. Type of test: functional, Salmonella enterica subsp. enterica serovar Typhi. The procedure, abridged: as §1
Test [4] has as its system Clostridium tetani. The experiment in a line: Antibacterial activity against 10^8 CFU/mL Clostridium tetani MTCC 449 by NCCLS M100-S12(M7) broth microdilution method. Type of test: functional. In short, it runs like this:
as §1

Test [5] concerns Escherichia coli. As to the kind of experiment: Antibacterial activity against 10^8 CFU/mL Escherichia coli MTCC 443 by NCCLS M100-S12(M7) broth microdilution method. Type of test: functional. The procedure, abridged: as §1
For test [6], the system named is Bacillus subtilis. The experiment in a line: Antibacterial activity against 10^8 CFU/mL Bacillus subtilis MTCC 441 by NCCLS M100-S12(M7) broth microdilution method. Type of test: functional. The procedure, abridged: as §1
Test [7] deals with Mycobacterium tuberculosis. As to the kind of experiment: Antituberculosis activity against Mycobacterium tuberculosis H37Rv after 24 hrs by Lowenstein-Jensen method. Type of test: functional.
In test [8] the test system is Candida albicans. The experiment in a line: […] activity against 10^8 CFU/mL Candida albicans MTCC 227 by NCCLS M100-S12(M7) broth microdilution method. Type of test: functional.
In test [9] the test system is Mycobacterium tuberculosis. The experiment in a line: Antituberculosis activity against Mycobacterium tuberculosis H37Rv at 250 ug/mL after 24 hrs by Lowenstein-Jensen method. Type of test: functional.
The test system of test [10] is Aspergillus fumigatus. As to the kind of experiment: […] activity against 10^8 CFU/mL Aspergillus fumigatus MTCC 3008 by NCCLS M100-S12(M7) broth microdilution method. Type of test: functional.

In brackets after ≈: the same amount, converted by molar mass.

The term MIC99 denotes the lowest concentration that inhibits either 99% of growth or 99% of the strains tested, depending on the study. With `CC1(C)S[C@@H]2[C@H](NC(=O)[C@H](N)c3ccccc3)C(=O)N2[C@H]1C(=O)O` [AMPICILLIN], the MIC99 in test [1] was found to be 100 µg/mL (≈ 286 µM); in test [2], 100 µg/mL (≈ 286 µM); in test [3], 100 µg/mL (≈ 286 µM); in test [4], 250 µg/mL (≈ 715 µM); in test [5], 100 µg/mL (≈ 286 µM); in test [6], 250 µg/mL (≈ 715 µM).
The term MIC denotes the lowest concentration found to suppress growth. Read a high MIC as a less susceptible organism. `NNC(=O)c1ccncc1` [ISONIAZID] registered an MIC in test [7] of 0.2 µg/mL (≈ 1.46 µM).
Broadly, the inhibition is how much of the control response was suppressed. A low value points to little suppression. Turning to `Cc1ccc2nc(Oc3ccc(Cl)cc3)c(C=O)cc2c1`, the MIC99 in test [1] is 250 µg/mL (≈ 840 µM); in test [2], 500 µg/mL (≈ 1680 µM); in [3] it was 100 µg/mL (≈ 336 µM); in test [8] it was 500 µg/mL (≈ 1680 µM); in [4] it was 500 µg/mL (≈ 1680 µM); in test [5], 250 µg/mL (≈ 840 µM). For the same compound, the MIC99 in [10] is 1000 µg/mL (≈ 3360 µM); in test [6] it was 500 µg/mL (≈ 1680 µM). In [7], this compound displayed an MIC of 310 µg/mL (≈ 1040 µM). Moreover, in test [9], the inhibition at 250 µg/mL is 93%.
Regarding `Cc1ccc2nc(Oc3ccccc3)c(C=O)cc2c1`, the MIC99 in test [1] turned out to be 500 µg/mL (≈ 1900 µM); in test [2] it was 250 µg/mL (≈ 950 µM); in test [3], 200 µg/mL (≈ 760 µM); in test [8], 250 µg/mL (≈ 950 µM); in test [4], 200 µg/mL (≈ 760 µM); in test [5] it was 200 µg/mL (≈ 760 µM). Further, the MIC99 in test [10] amounted to 500 µg/mL (≈ 1900 µM); in test [6], 250 µg/mL (≈ 950 µM). In test [9], the inhibition at 250 µg/mL worked out at 62%.
For `COc1ccc2nc(Oc3ccc(C)cc3)c(C=O)cc2c1`, the MIC99 in [1] came to 500 µg/mL (≈ 1700 µM); in test [2], 500 µg/mL (≈ 1700 µM); in test [3], 250 µg/mL (≈ 852 µM); in [8] it was 250 µg/mL (≈ 852 µM); in test [4] it was 500 µg/mL (≈ 1700 µM); in [5] it was 250 µg/mL (≈ 852 µM). Also, the MIC99 in test [10] came to 1000 µg/mL (≈ 3410 µM); in test [6], 250 µg/mL (≈ 852 µM). The inhibition at 250 µg/mL in test [9] was determined as 23%.
In the case of `Cc1ccc(Oc2nc3ccc(C)cc3cc2C=O)cc1`, the MIC99 in test [1] is 200 µg/mL (≈ 721 µM); in test [2] it was 200 µg/mL (≈ 721 µM); in test [3], 100 µg/mL (≈ 361 µM); in test [8], 500 µg/mL (≈ 1800 µM); in test [4], 200 µg/mL (≈ 721 µM); in test [5] it was 50 µg/mL (≈ 180 µM). Further, the figures for the MIC99 in test [10] and in [6] were 1000 µg/mL (≈ 3610 µM) and 250 µg/mL (≈ 901 µM), respectively. In [9], testing at 250 µg/mL gave an inhibition of 84%.
Take `COc1ccc2nc(Oc3ccccc3)c(C=O)cc2c1`: the MIC99 was 200 µg/mL (≈ 716 µM) in test [1]; 200 µg/mL (≈ 716 µM) in test [2]; 100 µg/mL (≈ 358 µM) in test [3]; 1000 µg/mL (≈ 3580 µM) in [8]; 250 µg/mL (≈ 895 µM) in [4]; 62.5 µg/mL (≈ 224 µM) in test [5]. For the same compound, the values for the MIC99 in test [10] and in test [6] were above 1000 µg/mL and 100 µg/mL (≈ 358 µM), respectively. Also, the inhibition at 250 µg/mL in test [9] worked out at 42%.
Consider `O=Cc1cc2ccccc2nc1Oc1ccc(Cl)cc1`, for which the MIC99 in test [1] came out at 62.5 µg/mL (≈ 220 µM); in test [2], 500 µg/mL (≈ 1760 µM); in test [3], 200 µg/mL (≈ 705 µM); in [8] it was 250 µg/mL (≈ 881 µM); in [4], 500 µg/mL (≈ 1760 µM); in test [5], 100 µg/mL (≈ 352 µM). Besides, the MIC99 in test [10] was above 1000 µg/mL; in test [6], 200 µg/mL (≈ 705 µM). Besides, the inhibition at 250 µg/mL in [9] was 64%.
For the compound `Cc1ccc(Oc2nc3ccccc3cc2C=O)cc1`, the MIC99 in test [1] came to 250 µg/mL (≈ 950 µM); in [2], 250 µg/mL (≈ 950 µM); in test [3], 100 µg/mL (≈ 380 µM); in test [8], 500 µg/mL (≈ 1900 µM); in test [4], 250 µg/mL (≈ 950 µM); in [5] it was 100 µg/mL (≈ 380 µM). Also, the MIC99 in test [10] and in [6] was 500 µg/mL (≈ 1900 µM) each time. This compound returned an inhibition at 250 µg/mL in [9] of 74%.
As to `O=Cc1cc2ccccc2nc1Oc1ccccc1`, the MIC99 in test [1] was 500 µg/mL (≈ 2010 µM); in test [2], 500 µg/mL (≈ 2010 µM); in test [3], 500 µg/mL (≈ 2010 µM); in test [8], above 1000 µg/mL; in [4], 500 µg/mL (≈ 2010 µM); in test [5], 500 µg/mL (≈ 2010 µM). The MIC99 in [10] is above 1000 µg/mL; in test [6], 1000 µg/mL (≈ 4010 µM). Further, the MIC in [7] worked out at 260 µg/mL (≈ 1040 µM). In test [9], the inhibition at 250 µg/mL is 95%.
In the case of NYSTATIN, the MIC99 in test [8] and in test [10] was 100 µg/mL in each case.
As to `COC1=CC(=O)C[C@@H](C)[C@]12Oc1c(Cl)c(OC)cc(OC)c1C2=O` [GRISEOFULVIN], the values for the MIC99 in test [8] and in [10] were 500 µg/mL (≈ 1420 µM) and 100 µg/mL (≈ 283 µM), respectively.
Regarding `COc1ccc2nc(Oc3ccc(Cl)cc3)c(C=O)cc2c1`, the MIC99 is 250 µg/mL (≈ 797 µM) in test [1]; 200 µg/mL (≈ 637 µM) in test [2]; 200 µg/mL (≈ 637 µM) in [3]; 500 µg/mL (≈ 1590 µM) in test [8]; 200 µg/mL (≈ 637 µM) in [4]; 200 µg/mL (≈ 637 µM) in test [5]. In addition, the MIC99 in test [10] amounted to 1000 µg/mL (≈ 3190 µM); in [6] it was 200 µg/mL (≈ 637 µM). In [9], this compound gave an inhibition at 250 µg/mL of 54%.
